Among the data in ChEMBL document CHEMBL4513216, “Probing the Open Global Health Chemical Diversity Library for Multistage-Active Starting Points for Next-Generation Antimalarials” (ACS Infect Dis, 2020) are cytotoxicity values, retold here.

The series is described as follows: Toxicity liver stage against HepG2, at 10uM. Particulars: human, HepG2-A16-CD81EGFP cells; read-out: INHIBITION
In kind it is cell-based. On the set-up: test concentration 10 uM, cell line HepG2-A16-CD81EGFP. In outline: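 Uninfected HepG2-A16-CD81EGFP cells, 3 × 10^3 per well, 1536-well, plated on prespotted compound at 10 μM final, parasite-free screening media added to match infected plates; puromycin 10 μM positive, DMSO 0.5% negative; run in parallel with 48 h PbLuc assay at 37 °C, 5% CO2; viability by CellTiter-Glo luminescence, normalized to controls.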
On to `Cc1ccc(CCCC(=O)N2CCC(CS(N)(=O)=O)CC2)s1`, for which the cytotoxicity at 10 µM was 15.6%.

In the case of `CN1C(Cn2cccn2)C[C@@H]2CN(Cc3nccs3)CC[C@@H]21` (some centres not stated), the cytotoxicity at 10 µM was 3.8%. Turning to `COc1nc(C)c(C(=O)NCc2cc(N3CCOCC3)ncn2)s1`, the cytotoxicity at 10 µM came out at 12.9%.

For the molecule `CCCn1cnnc1CNC(=O)CC1C(=O)NCCN1CC=C(C)C` (configuration not stated), the cytotoxicity at 10 µM stood at 6.64%.

On to `N#Cc1ccc(NCC(=O)Nc2ccn(Cc3cccnc3)n2)cc1`, for which the cytotoxicity at 10 µM was -11.2%.

Take `CNC(=O)CCN1CCC(c2nnc(Cn3cccn3)n2C2CC2)CC1`: the cytotoxicity at 10 µM worked out at 1.53%. Take `Cc1cc(C)n(C2CN(CCc3ccncc3)C2)n1`: the cytotoxicity at 10 µM was -1.12%. With `CS(=O)(=O)CCn1ccc(NC(=O)Cc2ccccc2F)n1`, the cytotoxicity at 10 µM was found to be 3.73%. On to `COCCNC(=O)Nc1cccc(COCCOC(C)C)c1`, for which the cytotoxicity at 10 µM turned out to be 6.13%. Turning to `CC(C)c1nc(C2CCCN(Cc3nnc(C4CC4)o3)C2)no1` (configuration not stated), the cytotoxicity at 10 µM was 5.65%. `CCC1(O)CCCN(c2nc(-c3ccccn3)nc3c2c(C)nn3C)C1` (configuration not stated): the cytotoxicity at 10 µM turned out to be 3.11%. `CCCS(=O)(=O)N1CCC2(CC1)CN(C(=O)N(C)C)c1ccccc12`: the cytotoxicity at 10 µM was -108%. Turning to `COc1cc(N2CCC3(CC2)CC(N2CCN(C)CC2)CO3)ncn1` (configuration not stated), the cytotoxicity at 10 µM was -9.11%. On to `CC1(c2cc[nH]n2)CCN(C(=O)c2ccc(Cl)cc2)CC1`, for which the cytotoxicity at 10 µM is 0.812%. Take `CCCN(Cc1nnnn1C1CC1)CC1COc2ccccc2O1` (configuration not stated): the cytotoxicity at 10 µM stood at 2.04%. In the case of `Cc1cc(-c2ccccc2C(=O)O)nc(C2CCCN(C(C)C)C2)n1` (configuration not stated), the cytotoxicity at 10 µM is -4.47%. With `CS(=O)(=O)c1ccc(-c2ccccc2C(=O)O)cc1`, the cytotoxicity at 10 µM is 0.238%.

Take `COCCN1CCC2(CCCN(Cc3ccoc3)C2)C1=O` (configuration not stated): the cytotoxicity at 10 µM amounted to 0.582%. For `O=C(NCC1CCOC1)c1csc(Cc2ccccc2)n1` (configuration not stated), the cytotoxicity at 10 µM is -118%. The same measure for `Cc1cnc(C(=O)N2CCNCC2C(=O)NCc2ccncc2)cn1` (configuration not stated): 0.89%; for `CCOc1ccccc1CCNC(=O)NCC(O)c1cccs1` (configuration not stated): -4.47%; for `Cn1cnc2c1C(COCC1CC1)CN(c1ncccn1)C2` (configuration not stated): 7.22%.

For `Cc1ncc2c(n1)CN(C(C(N)=O)c1ccccc1)CC2` (configuration not stated), the cytotoxicity at 10 µM came to 0.66%. With `Cc1nc(C)n(CC2CCCCN2CCCS(=O)(=O)N(C)C)n1` (configuration not stated), the cytotoxicity at 10 µM is -18.5%. On to `CC(=O)N1CCN(c2ccccc2CNc2cncc(C)c2)CC1`, for which the cytotoxicity at 10 µM is 2.22%. For `CCN(CC)C(=O)[C@@H]1C[C@@H](NC(=O)c2ccoc2)CN1C`, the cytotoxicity at 10 µM stood at 2.37%. In the case of `O=c1cc(CNS(=O)(=O)C2CC2)nc2n1CCCN(CC1CC1)C2`, the cytotoxicity at 10 µM is -104%. With `CN(Cc1cc2n(n1)CCN(C(=O)[C@H]1CCCO1)C2)Cc1nccs1`, the cytotoxicity at 10 µM amounted to 7.92%. As for `CC(C)c1nccn1-c1cccc(C2CCCN(S(=O)(=O)N(C)C)C2)n1` (configuration not stated), the cytotoxicity at 10 µM was -3.11%.

Turning to `COc1cc(N[C@@H](Cc2ccccc2)C(N)=O)ncn1`, the cytotoxicity at 10 µM came to 10.1%. Turning to `CN(C)S(=O)(=O)N1CC[C@]2(O)CCN(Cc3cccc(C#N)c3)C[C@@H]2C1`, the cytotoxicity at 10 µM is -4.63%. With `COc1ccc(C(C)N2CCC(CNC(C)=O)CC2)cc1Cl` (configuration not stated), the cytotoxicity at 10 µM is -51.5%. For the molecule `O=C(c1cccc(F)c1F)N1CCn2c(nnc2C(F)(F)F)C1`, the cytotoxicity at 10 µM was -8.22%. The same measure for `O=C(CCCc1nnc(-c2ccccc2)o1)N1CCC1`: -3.41%; for `Cc1ccc(NC(=O)C2CCCN2C(=O)C2CC2)nc1` (configuration not stated): -2.15%. As to `COc1ncccc1CNCc1c(C)nn(C)c1N1CCOCC1`, the cytotoxicity at 10 µM is -11.1%.

On to `O=C1CC[C@H]2CN(c3ncccc3F)CC[C@H]2N1CCc1ccccc1`, for which the cytotoxicity at 10 µM was 4.52%. Under `Cn1c(C2CC2)nc2c1CCN(CCOc1cccc(F)c1)C2` stands -13.1%; under `CC(C)CC(Cc1cccc(Br)c1)C(=O)O` (configuration not stated), 13.8%. On to `Cn1ncc2c(=O)[nH]c(CN(Cc3ccco3)C3CCCC3)nc21`, for which the cytotoxicity at 10 µM stood at 20.8%.

As to `CC(C)COCCNC(=O)NC1CCCN(c2cnn(C)c2)C1` (configuration not stated), the cytotoxicity at 10 µM was determined as 9.39%. As to `COc1cc(N2CCCn3cnc(COC(C)C)c3C2)ncn1`, the cytotoxicity at 10 µM was -5.3%.

Regarding `CCOCCNC(=O)C(CCSC)NC(=O)c1ccc2ccccc2n1` (configuration not stated), the cytotoxicity at 10 µM was -9.95%. Take `COc1ccc(CNC(=O)Nc2ccc(CN3CCOC3=O)cc2)cc1`: the cytotoxicity at 10 µM is -1.44%. Turning to `CN(Cc1ccsc1)C(=O)CN1CCCCC1Cn1cccn1` (configuration not stated), the cytotoxicity at 10 µM is -1.07%. Under `COCCc1ncc(CN2CCC3(CCCN(CC4CC4)C3)C2)cn1` (configuration not stated) stands -4.07%; under `CNC(=O)CCCNCc1c(C)nn(CC(C)C)c1N(C)C`, -2.51%; under `CCOC(=O)[C@]12CCCN(Cc3nccs3)C[C@H]1CN(S(C)(=O)=O)C2`, -5.79%. Under `CC(C)NC(=O)Cn1cc(-c2ccccc2)cn1` stands -0.577%. Turning to `CC(C)c1cc(N2CCC(N(C)C)C2)n2nccc2n1` (configuration not stated), the cytotoxicity at 10 µM was -0.869%.

With `Cc1cc(=O)n2nc(Oc3cccc(I)c3)sc2n1`, the cytotoxicity at 10 µM stood at 3.63%. Regarding `O=c1cc2c(nn1CN1CCN(c3ccc(F)cc3)CC1)CCC2`, the cytotoxicity at 10 µM is -2.15%. Under `Cc1cc(CNC(=O)NCCCC(=O)N2CCc3ccccc32)no1` stands 5.02%. On to `CCN(CC)C(=O)c1ccc(CNc2cncc(-n3cccn3)n2)cc1`, for which the cytotoxicity at 10 µM was determined as 7.18%. For the molecule `O=C(N[C@@H]1CCC[C@@H](N2CCCC2)[C@@H]1O)c1cc2ccccc2[nH]1`, the cytotoxicity at 10 µM was -16.2%. Regarding `Cn1cccc1C(=O)NC1CCN(c2ccc(OC(F)(F)F)cc2)CC1`, the cytotoxicity at 10 µM is 4.87%. `CC(C)CCC(=O)NCC(=O)N1CCCCCC1c1ccco1` (configuration not stated): the cytotoxicity at 10 µM stood at 7.47%.

`CCOc1ccc2[nH]c(=O)c(CN3CCC(O)CC3)cc2c1`: the cytotoxicity at 10 µM amounted to 1.25%. The same measure for `Cc1cc2nc(C(C)C)cc(NCc3ccncc3)n2n1`: 2.63%; for `COc1cccc(-c2cnc3n2CCC32CCN(S(C)(=O)=O)CC2)c1`: -2.2%; for `O=C1CCC2(CCCN(C(=O)Cc3ccccn3)C2)N1` (configuration not stated): 4%. With `Cc1nc(N2CCCC2)nc2c1CCN(C(=O)N1CCCC1)CC2`, the cytotoxicity at 10 µM was determined as 1.82%.

Turning to `COc1ccc2c(=O)ccn(CC(=O)O)c2c1`, the cytotoxicity at 10 µM amounted to 10.2%. For the molecule `Cc1noc(C)c1CCC(=O)N1CCCN(Cc2cccs2)CC1`, the cytotoxicity at 10 µM is -3.39%. Regarding `COC(=O)c1ccc(S(=O)(=O)N(C)CC(N)=O)c(Cl)c1`, the cytotoxicity at 10 µM is -1.65%. With `NC(=O)c1ccc(=O)n(Cc2cc(Br)ccc2Cl)n1`, the cytotoxicity at 10 µM worked out at 4.71%. With `CC(=O)N1CCC2(CC1)CC(NS(C)(=O)=O)c1ccccc1O2` (configuration not stated), the cytotoxicity at 10 µM is 5.53%. As for `CC(=O)c1ccc(S(=O)(=O)N2CCCC2CN2CCCC2)cc1` (configuration not stated), the cytotoxicity at 10 µM was -1.35%. For the molecule `CCCc1noc(CNc2ccc(C(=O)N3CCCC3)cc2C)n1`, the cytotoxicity at 10 µM was -2.83%. As for `CC(=O)Nc1ccc(Cl)c(C(=O)N(C)C(C)c2nccs2)c1` (configuration not stated), the cytotoxicity at 10 µM is -42.8%. Regarding `CC(OCC1CC1)C(=O)Nc1cccc(C(=O)Nc2ccncc2)c1` (configuration not stated), the cytotoxicity at 10 µM is 7.12%. Regarding `CC(C(=O)NC1CC1)S(=O)(=O)Cc1csc(-c2cccs2)n1` (configuration not stated), the cytotoxicity at 10 µM was 9.02%. In the case of `CCSc1ccc(C(=O)N2CCCC2C(=O)N2CCOCC2)cn1` (configuration not stated), the cytotoxicity at 10 µM is -6.98%. Consider `N#Cc1ccc(OCCCN2CCc3cncnc3C2)cc1`, for which the cytotoxicity at 10 µM is -10%. The same measure for `COc1cc(C2(C(=O)NC3CCN(C4CC4)CC3)CC2)ccc1C`: 5.16%; for `CCS(=O)(=O)N1CCC(c2nnc(CN3CCOCC3)n2C)CC1`: 17%; for `CN1CCN(C[C@H]2CC[C@@H](Cc3ccc4c(c3)OCO4)O2)CC1`: -5.13%.

Take `CCn1nc(CC(C)C)cc1C(=O)N1CCC2(CC1)[C@H](O)C[C@@H]2O`: the cytotoxicity at 10 µM was -7.2%. Under `CC(Cn1cccn1)NC(=O)Nc1nccs1` (configuration not stated) stands -9.55%; under `Nc1nc(CCNc2ncnc3c2CCN(C(=O)C2CC2)C3)cs1`, -6.68%; under `CC(=O)N1CCC2(CC1)CN(C(=O)c1cccnc1)c1ccc(F)cc12`, -108%.

Consider `CC(=O)N1CCCC(c2ccc3sc(N)nc3n2)C1` (configuration not stated), for which the cytotoxicity at 10 µM came out at 0.248%. Under `CCC1(C(=O)O)CCCN(CCOCc2ccccc2)C1` (configuration not stated) stands 7.33%; under `COc1ccc(CNC(=O)c2ccoc2CN2CCNC(=O)C2)cc1`, 6.41%. The same measure for `COc1ccc(Br)c(NC(=O)NCc2ncnn2C)c1`: 5.41%; for `N#Cc1cn(C2CC2)c(=O)n(Cc2noc(-c3cccs3)n2)c1=O`: 13%. Consider `CC(=O)N1CCCC2(C1)CN(c1ncc(C)cn1)CCO2` (configuration not stated), for which the cytotoxicity at 10 µM came to 14%. Under `CN1C(=O)C2(CC(=O)Nc3[nH]ncc32)c2ccc(F)cc21` (configuration not stated) stands -1.52%; under `O=C(c1ccc2nncn2c1)N1CCCC1c1noc(C2CC2)n1` (configuration not stated), -7.11%. On to `CC(C)CNC(=O)c1cc(C2CC2)nc2onc(C3CCNCC3)c12`, for which the cytotoxicity at 10 µM turned out to be 10.8%.

Consider `O=C(NCc1ccnc(-n2cccn2)c1)C1CC(=O)N(CC2CC2)C1` (configuration not stated), for which the cytotoxicity at 10 µM worked out at 5.48%. Regarding `CN(C)CC(=O)N1CCC2(CC1)CN(c1ccsc1)C(=O)CO2`, the cytotoxicity at 10 µM was determined as 10.1%. Regarding `COc1cccc(CC(=O)N2CCCC2c2nc(C)c(C)c(O)n2)c1` (configuration not stated), the cytotoxicity at 10 µM was -36.9%. Consider `COCCN1CCC(CN(CC2CCCO2)C(=O)C2CCOCC2)CC1` (configuration not stated), for which the cytotoxicity at 10 µM was -0.401%. As for `Cc1noc(C)c1CN(C)C(=O)Nc1cnn(CC2CCCO2)c1` (configuration not stated), the cytotoxicity at 10 µM was -2.77%.

On to `Cc1ccc(C(=O)N2CCOCC2C(N)=O)c(F)c1` (configuration not stated), for which the cytotoxicity at 10 µM was found to be 3.72%. Consider `O=C1OCCN1CCNc1ncc2c(n1)CCN2c1ccccc1`, for which the cytotoxicity at 10 µM was -4.95%.
